Test results from ChEMBL document CHEMBL2177103, “Discovery of diverse human dihydroorotate dehydrogenase inhibitors as immunosuppressive agents by structure-based virtual screening” (J Med Chem, 2012).
pIC50: −log10 of the molar value.

How the values were obtained:
[1] = tested on: Jurkat; experiment: Cytotoxicity against human Jurkat cells after 4 days by MTT assay; type: cell-based; details: 96 h
[2] = Immunosuppressive activity in mouse T cells assessed as inhibition of two way mixed lymphocyte reaction after 4 days by MTT assay; type: functional, cell-based; details: T-cell, 96 h
[3] = Immunosuppressive activity in ICR mouse B cells assessed as inhibition of LPS-stimulated cell proliferation after 72 hrs by MTT assay; type: functional, cell-based
[4] = target: T1, Dihydroorotate dehydrogenase (Plasmodium falciparum, UniProt Q54A96); experiment: Inhibition of Plasmodium falciparum DHODH expressed in Escherichia coli BL21 (DE3) using L-dihydroorotate as substrate after 10 mins by DCIP dye reduction assay
T1 sequence (Q54A96 whole entry): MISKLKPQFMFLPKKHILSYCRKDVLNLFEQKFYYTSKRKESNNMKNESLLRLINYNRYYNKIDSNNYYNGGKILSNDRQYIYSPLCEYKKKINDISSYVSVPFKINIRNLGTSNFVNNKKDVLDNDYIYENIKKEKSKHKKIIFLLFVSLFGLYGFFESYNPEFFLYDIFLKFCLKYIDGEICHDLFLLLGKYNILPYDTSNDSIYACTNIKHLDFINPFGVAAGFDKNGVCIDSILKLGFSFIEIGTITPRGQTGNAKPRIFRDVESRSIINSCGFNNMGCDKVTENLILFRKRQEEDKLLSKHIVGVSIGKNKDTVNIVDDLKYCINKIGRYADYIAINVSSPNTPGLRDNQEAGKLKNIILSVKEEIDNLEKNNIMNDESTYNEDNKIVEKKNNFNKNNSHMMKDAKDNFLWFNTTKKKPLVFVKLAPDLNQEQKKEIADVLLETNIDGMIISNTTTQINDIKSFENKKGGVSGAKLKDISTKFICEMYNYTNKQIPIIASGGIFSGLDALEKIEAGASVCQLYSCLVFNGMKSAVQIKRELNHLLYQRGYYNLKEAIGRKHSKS
Procedure, shortened: (§1)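 DCIP reduction read as absorbance decrease at 600 nm over 5 min. Enzyme preincubated 10 min with compound (DMSO stock diluted in assay buffer); reaction started with dihydroorotate, 500 μM final.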

[5] = target: Dihydroorotate dehydrogenase (quinone), mitochondrial (Homo sapiens, UniProt Q02127); experiment: Inhibition of human DHODH expressed in Escherichia coli BL21(DE3) using L-dihydroorotate as substrate after 10 mins by DCIP dye reduction assay
[6] = target: T2, Dihydroorotate dehydrogenase (Plasmodium falciparum) (UniProt Q54A96); experiment: Inhibition of Plasmodium falciparum DHODH expressed in Escherichia coli BL21 (DE3) using L-dihydroorotate as substrate at 10 uM after 10 mins by DCIP dye reduction assay; procedure, shortened: as §1
T2 sequence (whole entry): T1 sequence (Q54A96 whole entry)

[7] = tested on: Jurkat; experiment: Selectivity ratio of IC50 for human Jurkat cells to IC50 for ICR mouse B cells
[8] = tested on: T-cell; experiment: Selectivity ratio of IC50 for mouse T cells to IC50 for ICR mouse B cells; type: functional

Chain of Dihydroorotate dehydrogenase (quinone), mitochondrial (Q02127 whole entry): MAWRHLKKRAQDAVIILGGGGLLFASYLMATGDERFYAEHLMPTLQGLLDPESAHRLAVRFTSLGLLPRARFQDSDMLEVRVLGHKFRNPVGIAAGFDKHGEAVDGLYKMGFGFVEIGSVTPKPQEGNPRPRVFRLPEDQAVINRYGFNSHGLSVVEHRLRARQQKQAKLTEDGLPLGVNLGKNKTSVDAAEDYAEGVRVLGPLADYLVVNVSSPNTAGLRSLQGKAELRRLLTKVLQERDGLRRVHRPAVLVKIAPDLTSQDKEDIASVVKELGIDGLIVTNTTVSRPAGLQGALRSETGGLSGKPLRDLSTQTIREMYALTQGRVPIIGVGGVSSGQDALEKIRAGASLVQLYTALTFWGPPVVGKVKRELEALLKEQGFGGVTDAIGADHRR

| Compound | pIC50 [4] | pIC50 [5] | inhibition [6] [%] | pIC50 [1] | pIC50 [2] | pIC50 [3] | Ratio IC50 [7] | Ratio IC50 [8] |
| --- | --- | --- | --- | --- | --- | --- | --- | --- |
| CC(=O)c1sc(Nc2ccc(C)c(Cl)c2)nc1C | 6.12 | 6.03 | – | 5.27 | 5.02 | 5.33 | – | – |
| CCc1cccc(NC(=O)/C=C/c2ccc(Cl)c(Cl)c2)c1 | – | 6.26 | < 20 | 4.52 | 5.08 | 4.95 | – | – |
| O=c1cc(-c2ccc(O)c(O)c2)oc2ccccc12 | 5.02 | 4.91 | – | – | – | – | – | – |
| O=C(/C=C/c1ccc(O)c(C(=O)O)c1)c1ccc(Cl)cc1 | – | 5.22 | < 20 | 4.34 | 4.52 | 5.75 | 26 | 17 |
| O=C(/C=C/c1ccc(F)cc1)Nc1ccccn1 | – | 4.89 | < 20 | – | – | – | – | – |
| C/C(O)=C(\C#N)C(=O)Nc1ccc(C(F)(F)F)cc1 [TERIFLUNOMIDE] | – | – | – | 4.57 | 4.32 | 5.39 | – | – |
| Cc1ccc(C)c(/N=C/c2cccc(O)c2O)c1 | – | 4.75 | < 20 | – | – | – | – | – |
| Cc1ccccc1C(=O)Nc1cc(Cl)c(O)c(Cl)c1 | – | 4.79 | < 20 | – | – | – | – | – |
| COC(=O)c1ccc(Nc2nc(-c3ccc(Cl)cc3)c(C)s2)cc1 | – | 5.90 | < 20 | 4.80 | 4.88 | 4.89 | – | – |
| C/C=C/C[C@@H](C)[C@@H](O)[C@H]1C(=O)N[C@@H](CC)C(=O)N(C)CC(=O)N(C)[C@@H](CC(C)C)C(=O)N[C@@H](C(C)C)C(=O)N(C)[C@@H](CC(C)C)C(=O)N[C@@H](C)C(=O)N[C@H](C)C(=O)N(C)[C@@H](CC(C)C)C(=O)N(C)[C@@H](CC(C)C)C(=O)N(C)[C@@H](C(C)C)C(=O)N1C [CYCLOSPORINE] | – | – | – | < 5.00 | – | – | – | – |

Now from value to compound, other results behind:

| pIC50 [4] | pIC50 [5] | inhibition [6] [%] | Compound | pIC50 [1] | pIC50 [2] | pIC50 [3] | Ratio IC50 [7] | Ratio IC50 [8] |
| --- | --- | --- | --- | --- | --- | --- | --- | --- |
| – | 6.11 | < 20 | Oc1ccc(/C=N/c2cccc3ccccc23)c(O)c1 | 4.58 | 4.63 | 4.95 | – | – |
| – | 5.48 | < 20 | Brc1ccc(-c2csc(N/N=C/c3ccccc3)n2)cc1 | 5.97 | < 4.00 | < 4.00 | – | – |
| – | 5.17 | < 20 | COc1cccc(C(=O)Nc2nc3ccccc3s2)c1 | < 4.00 | < 4.00 | 4.79 | – | – |
| – | 5.40 | < 20 | Oc1ccc(/N=C/c2ccc3ccccc3c2)cc1 | 4.34 | 5.02 | 5.00 | – | – |
| 5.71 | 6.47 | – | O=C(Nc1nc2ccccc2s1)c1cccc(C(Cl)(Cl)Cl)c1 | 4.36 | 4.60 | 5.06 | – | – |
| – | 5.56 | < 20 | CC1=NN(c2ccccc2)C(=O)/C1=C/c1ccc(-c2cccc(C(=O)O)c2)o1 | < 4.00 | 4.13 | < 4.00 | – | – |
| – | 4.81 | < 20 | O=C(O)c1ccc(/C=N/c2cccc3ccccc23)cc1 | – | – | – | – | – |
| – | 6.96 | < 20 | O=Cc1ccccc1/C=N/Nc1nc(-c2ccccc2)cs1 | < 4.00 | 4.91 | 4.85 | – | – |
| – | 4.74 | < 20 | c1ccc2c(c1)Nc1nc3ccccc3nc1O2 | – | – | – | – | – |
| 5.33 | 5.74 | – | O=C(Nc1nc2ccccc2s1)c1ccc(Cl)cc1Cl | < 4.00 | 4.23 | 4.70 | – | – |
